From ChEMBL document CHEMBL1158577, “Role of hydrophobic substituents on the terminal nitrogen of histamine in receptor binding and agonist activity: development of an orally active histamine type 3 receptor agonist and evaluation of its antistress activity in mice” (J Med Chem, 2010)
Active and inactive are the calls of the source. No cut-off for these calls is given here.

Assays:
[1] = biological target: T1, Histamine H3 receptor (Homo sapiens, UniProt Q9Y5N1); assay: Agonist activity at human recombinant histamine H3 receptor expressed in CHO cells assessed as [35S]GTPgammaS binding at 10 nM after 1 hr by liquid scintillation counting relative to (R)-alpha-methylhistamine; assay type: functional, cell-based
Outline: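 CHO cells stably expressing human H3R. Agonist response is given as a percent of the response to the reference H3R agonist. Results are mean ± SEM, n = 3.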

[2] = biological target: T1, Histamine H3 receptor; assay: Agonist activity at human recombinant histamine H3 receptor expressed in CHO cells assessed as [35S]GTPgammaS binding after 1 hr by liquid scintillation counting; assay type: functional, cell-based
Outline: (§1)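 Used CHO cells stably expressing the human H3R for both affinity (pKi) and functional agonist measurements. Each value is the mean ± SEM of n = 3.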

[3] = system: Mus musculus; assay: Antistress activity against isolation-induced aggressive behavior in ICR mouse assessed as duration of attacks to intruder mouse at 7.5 mg/kg, po measured for 10 mins by resident-intruder test (RVb = 54.5 +/- 6.7 sec); assay type: functional
[4] = system: Mus musculus; assay: Antistress activity against isolation-induced aggressive behavior in ICR mouse assessed as duration of attacks to intruder mouse at 30 mg/kg, po measured for 10 mins by resident-intruder test (RVb = 54.5 +/- 6.7 sec); assay type: functional
[5] = biological target: T1, Histamine H3 receptor; assay: Displacement of [3H[N-alpha-methylhistamine form human recombinant histamine H3 receptor expressed in CHO cells after 1 hr by liquid scintillation counting; assay type: cell-based; outline: as §1
[6] = system: Mus musculus; assay: In-vivo agonist activity at histamine H3 receptor in ddY mouse assessed as N-tele-methylhistamine level per gram of brain at 30 mg/kg, po by gas chromatography (RVb = 315 +/- 20 ng); assay type: functional, organism-based; set-up: dose 30 mg/kg
[7] = system: Mus musculus; assay: Antistress activity against isolation-induced aggressive behavior in ICR mouse assessed as duration of attacks to intruder mouse at 3 mg/kg, po measured for 10 mins by resident-intruder test (RVb = 54.5 +/- 6.7 sec); assay type: functional
[8] = Ratio of drug level in brain to plasma in Wistar rat at 5 mg/kg, po after 1 hr; assay type: ADME, organism-based; set-up: dose 5 mg/kg, route oral; conditions: brain and plasma, read-out: BPR
Outline: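 Brain/plasma concentration ratio was determined in rats 1 h after administration, with n = 2.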

[9] = biological target: D(2) dopamine receptor (Homo sapiens, UniProt P14416); assay: Inhibition of dopamine D2 receptor
[10] = biological target: D(3) dopamine receptor (Homo sapiens, UniProt P35462); assay: Inhibition of dopamine D3 receptor
[11] = Oral bioavailability in Wistar rat at 5 mg/kg after 24 hrs by LC-MS/MS analysis; assay type: ADME, organism-based; conditions: in vivo
Outline: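 In rat, an oral dose of 5 mg/kg (n = 2) was used to determine AUC0-inf and bioavailability (%).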

[12] = system: Mus musculus; assay: In-vivo agonist activity at histamine H3 receptor in ddY mouse assessed as N-tele-methylhistamine level per gram of brain at 5 mg/kg, po by gas chromatography (RVb = 315 +/- 20 ng); assay type: functional, organism-based; set-up: dose 5 mg/kg
[13] = biological target: Cytochrome P450 3A4 (Homo sapiens, UniProt P08684); assay: Inhibition of human CYP3A4 expressed in insect cell microsome after 30 mins by fluorescence assay; assay type: ADME, microsomes
[14] = Volume of distribution at steady state in Wistar rat at 2 mg/kg, iv after 6 hrs by LC-MS/MS analysis; assay type: ADME, organism-based; set-up: dose 2 mg/kg, route intravenous; conditions: in vivo, read-out: Vdss
Outline: (§2)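 Rats received 2 mg/kg iv, with n = 2. Total clearance (L/h/kg), steady-state volume of distribution (L/kg) and half-life (h) were derived.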

[15] = system: Mus musculus; assay: In-vivo agonist activity at histamine H3 receptor in ddY mouse assessed as N-tele-methylhistamine level per gram of brain at 1 mg/kg, po by gas chromatography (RVb = 315 +/- 20 ng); assay type: functional, organism-based; set-up: dose 1 mg/kg
[16] = Total clearance in Wistar rat at 2 mg/kg, iv after 6 hrs by LC-MS/MS analysis; assay type: ADME, organism-based; set-up: dose 2 mg/kg, route intravenous; conditions: in vivo; outline: as §2
[17] = biological target: T2, 5-hydroxytryptamine receptor 3A (Homo sapiens, UniProt P46098); assay: Inhibition of 5HT3 receptor
T2 sequence (P46098 whole entry): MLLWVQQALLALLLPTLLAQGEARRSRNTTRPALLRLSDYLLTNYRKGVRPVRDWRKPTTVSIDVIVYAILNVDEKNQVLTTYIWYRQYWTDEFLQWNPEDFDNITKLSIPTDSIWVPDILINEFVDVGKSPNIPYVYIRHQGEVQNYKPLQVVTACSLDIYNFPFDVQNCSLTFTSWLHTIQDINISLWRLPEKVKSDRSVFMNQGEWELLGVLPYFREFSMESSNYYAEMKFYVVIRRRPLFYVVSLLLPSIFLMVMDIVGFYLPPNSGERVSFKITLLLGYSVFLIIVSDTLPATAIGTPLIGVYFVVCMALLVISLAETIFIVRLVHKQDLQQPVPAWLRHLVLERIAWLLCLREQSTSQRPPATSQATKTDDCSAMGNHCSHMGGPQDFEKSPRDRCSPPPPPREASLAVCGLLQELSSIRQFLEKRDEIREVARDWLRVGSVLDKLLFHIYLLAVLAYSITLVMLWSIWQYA

[18] = Half life in Wistar rat at 2 mg/kg, iv after 6 hrs by LC-MS/MS analysis; assay type: ADME, organism-based; set-up: dose 2 mg/kg, route intravenous; conditions: in vivo; outline: as §2
[19] = biological target: Histamine H1 receptor (Homo sapiens, UniProt P35367); assay: Inhibition of histamine H1 receptor
[20] = biological target: D(1A) dopamine receptor (Homo sapiens, UniProt P21728); assay: Inhibition of dopamine D1 receptor
[21] = biological target: Cytochrome P450 2D6 (Homo sapiens, UniProt P10635); assay: Inhibition of human CYP2D6 expressed in insect cell microsome after 30 mins by fluorescence assay; assay type: ADME, microsomes
[22] = biological target: Cytochrome P450 2C19 (Homo sapiens, UniProt P33261); assay: Inhibition of human CYP2C19 expressed in insect cell microsome after 30 mins by fluorescence assay; assay type: ADME, microsomes
[23] = biological target: T3, Muscarinic acetylcholine receptor M1 (Homo sapiens, UniProt P11229); assay: Inhibition of muscarinic M1 receptor
T3 sequence (P11229 whole entry): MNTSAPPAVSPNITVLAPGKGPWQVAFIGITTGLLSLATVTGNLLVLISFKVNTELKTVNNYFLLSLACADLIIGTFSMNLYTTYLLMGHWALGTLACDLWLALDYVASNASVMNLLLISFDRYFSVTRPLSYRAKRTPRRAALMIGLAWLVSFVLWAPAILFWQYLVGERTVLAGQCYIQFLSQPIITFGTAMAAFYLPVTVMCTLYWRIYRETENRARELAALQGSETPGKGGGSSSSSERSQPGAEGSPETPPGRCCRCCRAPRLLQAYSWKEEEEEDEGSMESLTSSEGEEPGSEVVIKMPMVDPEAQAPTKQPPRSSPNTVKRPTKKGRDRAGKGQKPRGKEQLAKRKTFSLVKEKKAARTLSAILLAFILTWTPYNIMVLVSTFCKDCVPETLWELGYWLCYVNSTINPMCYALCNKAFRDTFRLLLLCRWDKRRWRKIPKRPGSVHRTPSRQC

[24] = biological target: T4, 5-hydroxytryptamine receptor 1A (Homo sapiens, UniProt P08908); assay: Inhibition of 5HT1A receptor
T4 sequence (P08908 whole entry): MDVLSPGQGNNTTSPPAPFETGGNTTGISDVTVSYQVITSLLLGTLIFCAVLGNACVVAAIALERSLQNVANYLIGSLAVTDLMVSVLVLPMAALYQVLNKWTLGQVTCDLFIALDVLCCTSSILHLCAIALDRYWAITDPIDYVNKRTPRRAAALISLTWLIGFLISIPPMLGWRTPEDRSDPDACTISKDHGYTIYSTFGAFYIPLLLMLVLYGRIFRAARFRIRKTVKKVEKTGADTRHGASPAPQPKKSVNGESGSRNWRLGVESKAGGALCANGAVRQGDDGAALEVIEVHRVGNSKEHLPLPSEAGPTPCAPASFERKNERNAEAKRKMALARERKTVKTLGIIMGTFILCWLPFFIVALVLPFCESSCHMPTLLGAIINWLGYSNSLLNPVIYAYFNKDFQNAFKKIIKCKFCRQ

[25] = biological target: Beta-2 adrenergic receptor (Homo sapiens, UniProt P07550); assay: Inhibition of beta2 adrenergic receptor
[26] = biological target: T5, Cytochrome P450 1A2 (Homo sapiens, UniProt P05177); assay: Inhibition of human CYP1A2 expressed in insect cell microsome after 15 mins by fluorescence assay; assay type: ADME, microsomes
T5 sequence (P05177 whole entry): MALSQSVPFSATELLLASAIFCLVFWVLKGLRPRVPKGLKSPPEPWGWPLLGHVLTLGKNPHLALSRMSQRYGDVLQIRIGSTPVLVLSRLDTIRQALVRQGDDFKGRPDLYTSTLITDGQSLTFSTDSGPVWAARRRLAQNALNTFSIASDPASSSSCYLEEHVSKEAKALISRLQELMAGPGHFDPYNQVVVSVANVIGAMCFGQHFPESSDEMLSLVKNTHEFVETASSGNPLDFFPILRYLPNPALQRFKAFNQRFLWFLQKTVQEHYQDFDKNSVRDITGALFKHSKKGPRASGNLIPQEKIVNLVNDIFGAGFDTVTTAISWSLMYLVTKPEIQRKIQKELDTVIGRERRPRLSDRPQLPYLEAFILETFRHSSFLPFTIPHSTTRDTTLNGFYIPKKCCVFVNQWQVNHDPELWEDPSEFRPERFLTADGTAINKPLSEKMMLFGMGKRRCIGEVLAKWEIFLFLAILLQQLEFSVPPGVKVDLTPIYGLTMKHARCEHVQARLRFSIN

[27] = biological target: Histamine H4 receptor (Homo sapiens, UniProt Q9H3N8); assay: Inhibition of human recombinant histamine H4 receptor expressed in CHO cells; assay type: cell-based
[28] = biological target: Muscarinic acetylcholine receptor M3 (Homo sapiens, UniProt P20309); assay: Inhibition of muscarinic M3 receptor
[29] = biological target: Histamine H2 receptor (Homo sapiens, UniProt P25021); assay: Inhibition of histamine H2 receptor
[30] = biological target: 5-hydroxytryptamine receptor 2A (Homo sapiens, UniProt P28223); assay: Inhibition of 5HT2A receptor
[31] = Inhibition of alpha1 adrenergic receptor
[32] = biological target: Beta-1 adrenergic receptor (Homo sapiens, UniProt P08588); assay: Inhibition of beta-1 adrenergic receptor
[33] = Metabolic stability in rat liver S9 fraction assessed as […] after 60 mins by HPLC analysis; assay type: ADME, subcellular; conditions: s9, 1 h
Outline: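 Rat S9 metabolic activity was expressed as pmol/min/mg protein, reported as mean ± SEM with n = 3.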

T1 sequence (Q9Y5N1 whole entry): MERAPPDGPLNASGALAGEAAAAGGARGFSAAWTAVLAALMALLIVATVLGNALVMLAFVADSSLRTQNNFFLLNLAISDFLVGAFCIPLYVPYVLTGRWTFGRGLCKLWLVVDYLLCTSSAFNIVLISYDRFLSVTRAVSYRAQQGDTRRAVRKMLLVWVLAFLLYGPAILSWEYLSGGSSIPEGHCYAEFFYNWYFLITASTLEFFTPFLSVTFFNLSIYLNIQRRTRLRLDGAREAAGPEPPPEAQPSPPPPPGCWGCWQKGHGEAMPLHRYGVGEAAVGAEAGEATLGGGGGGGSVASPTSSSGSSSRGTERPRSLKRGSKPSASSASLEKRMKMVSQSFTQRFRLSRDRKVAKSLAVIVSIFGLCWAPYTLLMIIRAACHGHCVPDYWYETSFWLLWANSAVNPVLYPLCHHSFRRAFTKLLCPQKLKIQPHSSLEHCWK
Sequence of 5-hydroxytryptamine receptor 2A (P28223 whole entry): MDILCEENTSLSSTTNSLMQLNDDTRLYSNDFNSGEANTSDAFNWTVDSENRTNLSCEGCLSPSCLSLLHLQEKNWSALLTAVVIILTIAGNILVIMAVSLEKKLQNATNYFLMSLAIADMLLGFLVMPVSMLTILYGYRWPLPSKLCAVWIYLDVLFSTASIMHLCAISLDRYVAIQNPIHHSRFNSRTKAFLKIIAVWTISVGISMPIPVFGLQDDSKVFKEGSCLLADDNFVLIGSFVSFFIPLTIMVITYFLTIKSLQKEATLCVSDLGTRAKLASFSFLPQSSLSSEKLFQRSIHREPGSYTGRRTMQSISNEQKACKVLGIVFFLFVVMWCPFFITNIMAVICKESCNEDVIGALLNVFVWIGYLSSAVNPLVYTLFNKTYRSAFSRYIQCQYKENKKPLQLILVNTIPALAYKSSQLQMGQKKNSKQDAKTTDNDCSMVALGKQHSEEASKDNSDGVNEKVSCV
Sequence of D(2) dopamine receptor (P14416 whole entry): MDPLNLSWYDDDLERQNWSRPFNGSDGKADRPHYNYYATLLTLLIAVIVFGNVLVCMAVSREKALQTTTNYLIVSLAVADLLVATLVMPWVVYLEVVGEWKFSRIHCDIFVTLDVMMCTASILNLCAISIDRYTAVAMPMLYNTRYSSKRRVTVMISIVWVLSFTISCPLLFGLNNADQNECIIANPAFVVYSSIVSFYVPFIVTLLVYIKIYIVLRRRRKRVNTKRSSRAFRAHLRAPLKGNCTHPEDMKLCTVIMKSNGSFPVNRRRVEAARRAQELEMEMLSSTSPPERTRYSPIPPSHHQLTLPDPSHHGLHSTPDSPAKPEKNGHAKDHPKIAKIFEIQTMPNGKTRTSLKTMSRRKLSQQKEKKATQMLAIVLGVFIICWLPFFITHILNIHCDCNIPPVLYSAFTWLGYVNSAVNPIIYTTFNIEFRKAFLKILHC
Sequence of Cytochrome P450 2D6 (P10635 whole entry): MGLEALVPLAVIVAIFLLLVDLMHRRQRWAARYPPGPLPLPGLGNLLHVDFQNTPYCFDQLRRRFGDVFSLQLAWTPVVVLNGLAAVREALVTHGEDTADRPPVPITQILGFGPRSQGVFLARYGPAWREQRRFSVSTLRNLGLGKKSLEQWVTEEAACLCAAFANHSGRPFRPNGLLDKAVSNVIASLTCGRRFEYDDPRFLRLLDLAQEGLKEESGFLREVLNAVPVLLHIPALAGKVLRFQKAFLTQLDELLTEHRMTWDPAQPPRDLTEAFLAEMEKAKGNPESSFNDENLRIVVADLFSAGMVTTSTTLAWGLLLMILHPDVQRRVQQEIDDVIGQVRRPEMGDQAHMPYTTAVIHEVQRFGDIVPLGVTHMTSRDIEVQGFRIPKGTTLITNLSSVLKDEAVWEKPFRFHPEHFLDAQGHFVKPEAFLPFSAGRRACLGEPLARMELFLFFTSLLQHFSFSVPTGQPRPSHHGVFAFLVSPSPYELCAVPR
Sequence of D(3) dopamine receptor (P35462 whole entry): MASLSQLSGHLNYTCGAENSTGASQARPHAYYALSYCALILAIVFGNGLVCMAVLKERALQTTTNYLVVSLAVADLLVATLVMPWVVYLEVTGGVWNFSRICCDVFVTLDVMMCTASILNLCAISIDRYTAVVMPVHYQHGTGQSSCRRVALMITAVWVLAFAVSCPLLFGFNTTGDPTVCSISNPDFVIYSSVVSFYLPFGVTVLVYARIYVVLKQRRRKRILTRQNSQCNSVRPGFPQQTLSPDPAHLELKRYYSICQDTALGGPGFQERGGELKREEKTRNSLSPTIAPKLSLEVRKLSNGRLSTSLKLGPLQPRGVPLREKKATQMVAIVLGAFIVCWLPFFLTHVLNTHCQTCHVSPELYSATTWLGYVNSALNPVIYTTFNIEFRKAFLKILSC
Sequence of Histamine H2 receptor (P25021 whole entry): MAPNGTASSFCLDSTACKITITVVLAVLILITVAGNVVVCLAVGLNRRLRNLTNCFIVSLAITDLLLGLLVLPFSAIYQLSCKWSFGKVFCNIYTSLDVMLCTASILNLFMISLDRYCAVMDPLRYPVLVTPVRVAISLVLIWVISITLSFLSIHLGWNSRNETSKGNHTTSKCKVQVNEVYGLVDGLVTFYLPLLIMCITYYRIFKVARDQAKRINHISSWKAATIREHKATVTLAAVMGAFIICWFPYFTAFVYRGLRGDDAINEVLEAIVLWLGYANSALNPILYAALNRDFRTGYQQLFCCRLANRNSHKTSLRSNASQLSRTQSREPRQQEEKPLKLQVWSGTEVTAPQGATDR
Sequence of Histamine H4 receptor (Q9H3N8 whole entry): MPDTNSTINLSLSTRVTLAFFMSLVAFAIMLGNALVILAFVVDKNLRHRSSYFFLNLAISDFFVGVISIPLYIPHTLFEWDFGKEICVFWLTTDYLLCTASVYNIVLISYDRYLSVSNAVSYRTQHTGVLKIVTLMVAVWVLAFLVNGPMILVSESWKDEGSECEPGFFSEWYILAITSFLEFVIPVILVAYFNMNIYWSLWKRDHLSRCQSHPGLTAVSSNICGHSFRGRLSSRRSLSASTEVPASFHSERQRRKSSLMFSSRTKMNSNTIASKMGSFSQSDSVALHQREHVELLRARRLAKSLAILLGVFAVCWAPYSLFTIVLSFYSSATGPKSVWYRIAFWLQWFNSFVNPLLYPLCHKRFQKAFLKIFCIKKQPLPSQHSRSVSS
Sequence of Cytochrome P450 3A4 (P08684 whole entry): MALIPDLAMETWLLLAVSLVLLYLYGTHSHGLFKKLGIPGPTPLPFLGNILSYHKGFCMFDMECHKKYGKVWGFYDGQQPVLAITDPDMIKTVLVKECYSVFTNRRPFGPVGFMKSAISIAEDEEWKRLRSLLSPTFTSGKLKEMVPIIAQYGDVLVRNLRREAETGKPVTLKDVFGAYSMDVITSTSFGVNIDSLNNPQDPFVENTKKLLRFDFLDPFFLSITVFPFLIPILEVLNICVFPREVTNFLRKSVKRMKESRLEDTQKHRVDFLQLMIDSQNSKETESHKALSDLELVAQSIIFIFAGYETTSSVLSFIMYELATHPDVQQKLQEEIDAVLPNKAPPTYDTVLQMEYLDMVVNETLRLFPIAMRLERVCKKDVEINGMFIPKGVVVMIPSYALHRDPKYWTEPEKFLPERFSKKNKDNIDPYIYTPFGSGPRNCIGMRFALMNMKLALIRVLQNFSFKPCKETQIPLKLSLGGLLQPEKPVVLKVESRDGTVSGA
Sequence of Cytochrome P450 2C19 (P33261 whole entry): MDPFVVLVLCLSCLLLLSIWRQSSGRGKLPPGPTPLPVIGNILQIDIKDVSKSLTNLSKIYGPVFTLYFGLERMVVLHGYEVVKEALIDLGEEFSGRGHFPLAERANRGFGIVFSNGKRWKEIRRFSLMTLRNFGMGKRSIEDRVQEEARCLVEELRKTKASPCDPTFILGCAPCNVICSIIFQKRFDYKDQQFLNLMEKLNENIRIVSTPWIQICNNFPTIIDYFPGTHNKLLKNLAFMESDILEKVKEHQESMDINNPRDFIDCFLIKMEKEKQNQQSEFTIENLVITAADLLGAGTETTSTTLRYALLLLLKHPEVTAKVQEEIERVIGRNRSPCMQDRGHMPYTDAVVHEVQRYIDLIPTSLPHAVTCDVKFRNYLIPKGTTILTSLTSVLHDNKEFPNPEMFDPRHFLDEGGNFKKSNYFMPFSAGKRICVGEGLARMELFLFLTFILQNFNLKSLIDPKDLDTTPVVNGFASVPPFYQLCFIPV
Sequence of D(1A) dopamine receptor (P21728 whole entry): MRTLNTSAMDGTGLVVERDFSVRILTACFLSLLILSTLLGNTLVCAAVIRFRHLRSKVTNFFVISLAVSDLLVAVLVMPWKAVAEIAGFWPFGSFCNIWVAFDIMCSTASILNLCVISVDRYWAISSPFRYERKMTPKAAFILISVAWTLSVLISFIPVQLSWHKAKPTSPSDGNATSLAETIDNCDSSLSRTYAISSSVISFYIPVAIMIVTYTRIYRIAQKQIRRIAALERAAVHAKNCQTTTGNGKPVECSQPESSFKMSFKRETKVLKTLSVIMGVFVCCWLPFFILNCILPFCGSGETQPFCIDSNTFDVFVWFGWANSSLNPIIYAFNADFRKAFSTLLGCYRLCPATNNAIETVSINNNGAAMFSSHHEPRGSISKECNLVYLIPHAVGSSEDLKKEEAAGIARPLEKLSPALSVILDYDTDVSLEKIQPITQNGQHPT
Sequence of Beta-1 adrenergic receptor (P08588 whole entry): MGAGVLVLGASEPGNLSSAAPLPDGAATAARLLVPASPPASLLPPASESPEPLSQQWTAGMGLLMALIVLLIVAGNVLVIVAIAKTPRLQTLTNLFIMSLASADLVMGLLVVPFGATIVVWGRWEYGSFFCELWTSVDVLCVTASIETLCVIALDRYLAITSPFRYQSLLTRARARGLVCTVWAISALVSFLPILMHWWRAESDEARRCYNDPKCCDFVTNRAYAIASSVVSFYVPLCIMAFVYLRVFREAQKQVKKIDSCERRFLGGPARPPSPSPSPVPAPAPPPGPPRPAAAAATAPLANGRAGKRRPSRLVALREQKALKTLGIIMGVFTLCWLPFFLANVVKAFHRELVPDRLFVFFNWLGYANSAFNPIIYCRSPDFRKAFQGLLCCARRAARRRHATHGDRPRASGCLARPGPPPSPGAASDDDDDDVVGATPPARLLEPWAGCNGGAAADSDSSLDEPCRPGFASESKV

c1nc(CCNc2ccc(C3CCCCC3)cc2)c[nH]1
Activity [1]: inactive
EC50 ([2]; cho): Not Active

COCCCC/C(=N\OCCN)c1ccc(C(F)(F)F)cc1 [FLUVOXAMINE]
Time [3]: 30.7 s
Time [4]: 19.9 s

c1nc(CCNC2CCCCC2)c[nH]1
Activity [1]: 31%
EC50 ([2]; read-out: EC50): 3400 nM
Ki [5]: 1600 nM

CC(C)(C)c1ccc(SCCc2c[nH]cn2)cc1
Nτ-methylhistamine level [6]: 96 ng/g
Time [7]: 42.9 s
Kp at 1 h [8]: 6
Ki [9]: > 1000 nM
Ki [10]: > 1000 nM
bioavailability [11]: 53.5%
Activity [1]: 77%
Nτ-methylhistamine level [12]: 92 ng/g
IC50 [13]: 470 nM
Vd [14]: 3.4 L/kg
Nτ-methylhistamine level [15]: 298 ng/g
clearance [16]: 46.7 mL/min/kg
Ki [17]: > 1000 nM
EC50 ([2]; read-out: EC50): 0.75 nM
half-life [18]: 1 h
Ki [19]: > 1000 nM
Ki [20]: > 1000 nM
IC50 [21]: 680 nM
IC50 [22]: 8.5 nM
Ki [23]: > 1000 nM
Ki [5]: 0.17 nM
Ki [24]: > 1000 nM
Ki [25]: > 1000 nM
IC50 [26]: 680 nM
Ki [27]: 1.1 nM
Ki [28]: > 1000 nM
Ki [29]: > 1000 nM
Ki [30]: > 1000 nM
Time [4]: 16.3 s
Ki [31]: > 1000 nM
Ki [32]: > 1000 nM
Stability [33]: 13 pmol/min

Cc1ccc(NCCc2cnc[nH]2)cc1
EC50 ([2]; read-out: EC50): 88 nM
Ki [5]: 14 nM

COc1ccc(NCCc2c[nH]cn2)cc1
Activity [1]: 56%
EC50 ([2]; read-out: EC50): 65 nM
Ki [5]: 24 nM

FC(F)(F)c1ccc(NCCc2c[nH]cn2)cc1
Activity [1]: 56%
EC50 ([2]; read-out: EC50): 19 nM
Ki [5]: 1.1 nM

Cc1ccc(NCCc2c[nH]cn2)cc1C
Activity [1]: 59%

c1ccc(NCCc2c[nH]cn2)cc1
Activity [1]: 42%
